# Measured values pooled from the literature.
# Each line is one published result; the experiments were not run side by side.
# Sample: Caco-2
SMILES,conditions,efflux ratio
CC(C)NCC(O)COc1cccc2ccccc12 (stereo not drawn),"5 µM, 1 h",0.8
Cn1c(=O)c2c(nc(S)n2C)n(C)c1=O,"10 µM, 2 h",3.3
CNC(=C[N+](=O)[O-])NCCSCc1ccc(CN(C)C)o1,,5
C[C@H]1O[C@@H](O[C@H]2[C@@H](O)C[C@H](O[C@H]3[C@@H](O)C[C@H](O[C@H]4CC[C@@]5(C)[C@H](CC[C@@H]6[C@@H]5C[C@@H](O)[C@]5(C)[C@@H](C7=CC(=O)OC7)CC[C@]65O)C4)O[C@@H]3C)O[C@@H]2C)C[C@H](O)[C@@H]1O,,643
CC(C)NCC(O)COc1cccc2ccccc12 (stereo not drawn),"10 µM, 2 h, pH 7.4",0.47
C[C@H]1O[C@@H](O[C@H]2[C@@H](O)C[C@H](O[C@H]3[C@@H](O)C[C@H](O[C@H]4CC[C@@]5(C)[C@H](CC[C@@H]6[C@@H]5C[C@@H](O)[C@]5(C)[C@@H](C7=CC(=O)OC7)CC[C@]65O)C4)O[C@@H]3C)O[C@@H]2C)C[C@H](O)[C@@H]1O,"10 µM, 2 h, pH 7.4",87.9
CCOC(=O)[C@@]12C[C@@H]1[C@@H](n1ccc3c(NC)nc(C#Cc4ccc(Cl)s4)nc31)[C@H](O)[C@@H]2O,"10 µM, 2 h, pH 7.4",15.6
Nc1nc2c(ncn2COCCO)c(=O)[nH]1,"10 µM, 2 h, pH 7.4",9.42
CO[C@@H](C[C@H]1C(C)=CC[C@@H]2[C@]3(C)C[C@H](O[C@@H]4O[C@@H](C)[C@H](OC(=O)c5cccc(O)c5)[C@@H](O[C@@H]5O[C@H](CO)[C@@H](O)[C@H](O)[C@H]5NC(C)=O)[C@H]4O)[C@@H](O)C(C)(C)[C@H]3CC[C@]21C)[C@H](N)C(=O)O.O=C(O)C(F)(F)F,"5 µM, 1 h",4.6
